The results in this text go back to ChEMBL document CHEMBL4725264, “Synthesis and biological evaluation of a novel photo-activated histone deacetylase inhibitor” (Bioorg Med Chem Lett, 2020).

In data set [1] the target is T1, Histone deacetylase (Homo sapiens) (UniProt Q13547+O15379+Q9UBN7+Q92769+Q9UQL6+Q8WUI4+Q9BY41+Q96DB2+P56524+Q9UKV0+Q969S8). The data set is described as follows: Inhibition of HDAC in human HL-60 cells assessed as increase in H3 histone acetylation at 10 uM after 24 hrs by Western blot anlaysis. The format is cell-based. The procedure, abridged: (§1)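 Caged compound coated on angioplasty balloon at 3.0ug/mm2. Balloon either exposed to 365 nm UV (65mW, 4 min) or left unexposed, then compound eluted. HL60 cells (RPMI-1640, 10% heat-inactivated FCS, 37 °C, 5% CO2) treated with eluate at 10.0 µM for 24 h, then PBS-washed. Histones acid-extracted (H2SO4, acetone precipitation), quantified by Bradford. 25 µg per lane run on 15% SDS-PAGE and transferred to PVDF. Blocked in 5% milk, probed overnight at 4 °C with anti-acetyl histone H3, detected with HRP anti-rabbit IgG (1:1000). Untreated cells as control.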

The next data set concerns HUVEC. Description: Cytotoxicity against HUVEC at 1.0 mmol/L after 24 hrs by trypan blue staining based assay. Type of data set: cell-based. To be noted: human, 1000 µM. In a few lines:
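HUVECs (pooled donor) grown in Medium-199 with 20% FCS, endothelial cell growth factor and heparin, 37 °C, 5% CO2. Agents dissolved in 100% DMSO and added at final 1.0 mmol/L for 24 h. Viability scored by 0.4% trypan blue exclusion right after culture, relative to viable count at start. Untreated cells as control. At least 3 repeats, averaged.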

In data set [2] the target is T1, Histone deacetylase (Homo sapiens). Description: Inhibition of HDAC in human HL-60 cells assessed as increase in H3 histone acetylation at 10 uM under UV irradiation after 24 hrs by Western blot anlaysis. The format is cell-based. The procedure, abridged: as §1
For orientation: Immunoblotting shows a protein as a band on a membrane.

Data set [3] is described as follows: Drug metabolism assessed as photolysis by measuring parent compound at 4.26 mM using MeCN and Water (1:3) as solvent system measured upon irradiation with 8-Watt UV365nm light after 30 mins by HPLC analysis. To be noted: MeCN and water (1:3) solvent system, read-out: Drug metabolism. The format is physicochemical. The procedure, abridged:
(§2)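 Caged compound prepared as 4.26 mM solution in MeCN/water (1:3). Irradiated with 8-Watt 365 nm UV lamp. Aliquots taken at 30, 45, 60, 75 and 90 min and analysed by HPLC for remaining caged parent and released hydroxamic acid (identified by m/z). Carboxamide side product tracked by its separate peak.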

Data set [4] is described as follows: Drug metabolism assessed as photolysis by measuring parent compound at 4.26 mM using MeCN and Water (1:3) as solvent system measured upon irradiation with 8-Watt UV365nm light after 45 mins by HPLC analysis. The format is physicochemical. To be noted: MeCN and water (1:3) solvent system, read-out: Drug metabolism. In a few lines: as §2
The nature of data set [5]: Drug metabolism assessed as photolysis by measuring parent compound at 4.26 mM using MeCN and Water (1:3) as solvent system measured upon irradiation with 8-Watt UV365nm light after 60 mins by HPLC analysis. The format is physicochemical. To be noted: MeCN and water (1:3) solvent system, read-out: Drug metabolism. The procedure, abridged: as §2
The nature of data set [6]: Drug metabolism assessed as photolysis by measuring parent compound at 4.26 mM using MeCN and Water (1:3) as solvent system measured upon irradiation with 8-Watt UV365nm light after 75 mins by HPLC analysis. Type of data set: physicochemical. To be noted: MeCN and water (1:3) solvent system, read-out: Drug metabolism. The procedure, abridged:
as §2

A short description of data set [7]: Drug metabolism assessed as photolysis by measuring parent compound at 4.26 mM using MeCN and Water (1:3) as solvent system measured upon irradiation with 8-Watt UV365nm light after 90 mins by HPLC analysis. The format is physicochemical. To be noted: MeCN and water (1:3) solvent system, read-out: Drug metabolism. In a few lines: as §2
A short description of data set [8]: Drug metabolism assessed as photolysis by measuring parent compound at 85 uM using DMSO, EtOH and water (4:4:92) as solvent system measured upon irradiation with 100mW UV365nm light after 2 mins by HPLC analysis. Type of data set: physicochemical.
Data set [9] in a line: Drug metabolism assessed as photolysis by measuring parent compound at 85 uM using DMSO, EtOH and water (4:4:92) as solvent system measured upon irradiation with 100mW UV365nm light after 4 mins by HPLC analysis. Type of data set: physicochemical. To be noted: EtOH and water (4:4:92) solvent system, read-out: Drug metabolism.
Data set [10] is described as follows: Drug metabolism assessed as photolysis by measuring parent compound at 85 uM using DMSO, EtOH and water (4:4:92) as solvent system measured upon irradiation with 100mW UV365nm light after 6 mins by HPLC analysis. The format is physicochemical. To be noted: EtOH and water (4:4:92) solvent system, read-out: Drug metabolism.

Calls of active or inactive are those of the source. The rule behind the calls is not given here.

In the case of `CS(=O)(=O)Nc1cccc(-c2ccc(C(=O)NO)cc2)c1`, the inhibition result in data set [1] is “Active”. Also, in the data set with HUVEC, the Activity result is on record as “Toxic”.

For `CC(=O)O[C@H]1C(=O)[C@@]2(C)[C@H]([C@H](OC(=O)c3ccccc3)[C@]3(O)C[C@H](OC(=O)[C@H](O)[C@@H](NC(=O)c4ccccc4)c4ccccc4)C(C)=C1C3(C)C)[C@]1(OC(C)=O)CO[C@@H]1C[C@@H]2O` [PACLITAXEL], the Activity result in the data set on HUVEC is reported as “Toxic”.

Turning to `COc1cc(C(C)ONC(=O)c2ccc(-c3cccc(NS(C)(=O)=O)c3)cc2)c([N+](=O)[O-])cc1OCCCC(=O)O` (centres undefined), the inhibition entry in data set [1] was “inactive”. The inhibition entry in data set [2] is “Active”. Moreover, the Activity result in the data set on HUVEC was “Non-Toxic”. The remaining at 0.5 h, 4260 µM in [3] amounted to 53.3%. The remaining at 0.75 h, 4260 µM in data set [4] is 18%. The remaining at 1 h, 4260 µM in [5] stood at 8.4%. Besides, the remaining at 1.25 h, 4260 µM in data set [6] was determined as 2.4%. Moreover, in data set [7], the remaining at 1.5 h, 4260 µM came out at 0.7%. Further, the Drug metabolism in data set [8] is given as 28.9%. Also, in data set [9], the remaining at 4 min, 85 µM came out at 11.1%. For the same compound, the remaining at 0.1 h, 85 µM in [10] was 8.2%.
